Reference: ChEMBL document CHEMBL5724801, “EUbOPEN Chemogenomics Library - Multiplex” (2024)
“And” between values parts separate entries of the source, which are not always exact repeats. Equal values may be shown once.

Tested on: U2OS
Test: Multiplex assay against U2OS
Assay type: toxicity, cell-based
Settings: human
Procedure, shortened: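 Four dyes were applied at seeding to live cells: Hoechst33342, BioTracker Green Microtubule Cytoskeleton Dye, MitoTracker Red and Annexin V Alexa Fluor 680. Imaging after compound addition used a CQ1 microscope at 37°C and 5% CO2. CellPathfinder machine-learning gating then sorted cells into Hoechst high-intensity objects or normal cells, normal cells into healthy, pyknosed or fragmented nuclei, and pyknosed cells into mitotic or apoptotic, with tubulin, mitochondrial-mass and membrane-permeability phenotypes given as per cents of healthy-nucleus cells.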

[1] = 12 h, 1 µM, compound concentration 1 uM
[2] = 12 h, 10 µM, compound concentration 10 uM
[3] = 24 h, 1 µM, compound concentration 1 uM
[4] = 24 h, 10 µM, compound concentration 10 uM
[5] = 48 h, 1 µM, compound concentration 1 uM
[6] = 48 h, 10 µM, compound concentration 10 uM

CC(C)(O)C(=O)N1CCN(c2ccc(C(F)(F)F)c(C3=C(c4c[nH]c5ccccc45)C(=O)NC3=O)c2)CC1
Population Apoptotic (%) [1]: 88% and 92%
Population Fragmented Nuclei (%) [1]: 29% and 14%
Population Healthy Nuclei (%) [1]: 63% and 75%
Population Hoechst High Intensity Objects (%) [1]: 3% and 1%
Population Membrane Permeable-Phenotype (%) [1]: 5% and 4%
Population Mitochondria Different-Phenotype (%) [1]: 2% and 4%
Population Mitotic Cells (%) [1]: 11% and 7%
Population Normal (%) [1]: 96% and 98%
Population Pyknosed Nuclei (%) [1]: 7% and 9%
Population Tubulin-Different-Phenotype (%) [1]: 3%
Total Cell Count [1]: 238 and 134
Population Apoptotic (%) [2]: 76% and 50%
Population Healthy Nuclei (%) [2]: 46% and 77%
Population Hoechst High Intensity Objects (%) [2]: 6% and 1%
Population Membrane Permeable-Phenotype (%) [2]: 39% and 14%
Population Mitochondria Different-Phenotype (%) [2]: 23% and 14%
Population Mitotic Cells (%) [2]: 24% and 50%
Population Normal (%) [2]: 93% and 98%
Population Pyknosed Nuclei (%) [2]: 16%
Population Tubulin-Different-Phenotype (%) [2]: 30% and 15%
Total Cell Count [2]: 166 and 148
Population Apoptotic (%) [3]: 89% and 82%
Population Fragmented Nuclei (%) [3]: 27% and 22%
Population Healthy Nuclei (%) [3]: 61% and 67%
Population Hoechst High Intensity Objects (%) [3]: 3% and 0%
Population Membrane Permeable-Phenotype (%) [3]: 7% and 4%
Population Mitochondria Different-Phenotype (%) [3]: 3% and 2%
Population Mitotic Cells (%) [3]: 10% and 17%
Population Normal (%) [3]: 96% and 100%
Population Pyknosed Nuclei (%) [3]: 11% and 9%
Population Tubulin-Different-Phenotype (%) [3]: 5% and 2%
Total Cell Count [3]: 263 and 172
Population Apoptotic (%) [4]: 87% and 70%
Population Fragmented Nuclei (%) [4]: 48% and 16%
Population Healthy Nuclei (%) [4]: 27% and 53%
Population Hoechst High Intensity Objects (%) [4]: 6% and 2%
Population Membrane Permeable-Phenotype (%) [4]: 11% and 15%
Population Mitochondria Different-Phenotype (%) [4]: 34% and 24%
Population Mitotic Cells (%) [4]: 12% and 29%
Population Normal (%) [4]: 93% and 97%
Population Pyknosed Nuclei (%) [4]: 24% and 29%
Population Tubulin-Different-Phenotype (%) [4]: 15% and 11%
Total Cell Count [4]: 172 and 152
Population Apoptotic (%) [5]: 95% and 85%
Population Fragmented Nuclei (%) [5]: 21% and 17%
Population Healthy Nuclei (%) [5]: 65% and 73%
Population Hoechst High Intensity Objects (%) [5]: 3% and 1%
Population Membrane Permeable-Phenotype (%) [5]: 6% and 7%
Population Mitochondria Different-Phenotype (%) [5]: 4% and 3%
Population Mitotic Cells (%) [5]: 4% and 14%
Population Normal (%) [5]: 96% and 98%
Population Pyknosed Nuclei (%) [5]: 12% and 9%
Population Tubulin-Different-Phenotype (%) [5]: 5% and 2%
Total Cell Count [5]: 377 and 233
Population Apoptotic (%) [6]: 95% and 96%
Population Fragmented Nuclei (%) [6]: 57% and 31%
Population Healthy Nuclei (%) [6]: 11% and 27%
Population Hoechst High Intensity Objects (%) [6]: 14% and 7%
Population Membrane Permeable-Phenotype (%) [6]: 27% and 17%
Population Mitochondria Different-Phenotype (%) [6]: 16% and 14%
Population Mitotic Cells (%) [6]: 4% and 3%
Population Normal (%) [6]: 85% and 92%
Population Pyknosed Nuclei (%) [6]: 30% and 41%
Population Tubulin-Different-Phenotype (%) [6]: 11% and 17%
Total Cell Count [6]: 177 and 163

O=C1[C@H](Cc2ccc(O)cc2)N2C(=O)CCN(C(=O)NCc3ccccc3)[C@H]2CN1Cc1cccc2ccccc12
Population Apoptotic (%) [1]: 91% and 84%
Population Fragmented Nuclei (%) [1]: 13% and 21%
Population Healthy Nuclei (%) [1]: 74% and 66%
Population Hoechst High Intensity Objects (%) [1]: 4% and 0%
Population Membrane Permeable-Phenotype (%) [1]: 4% and 5%
Population Mitochondria Different-Phenotype (%) [1]: 1% and 8%
Population Mitotic Cells (%) [1]: 8% and 15%
Population Normal (%) [1]: 96% and 99%
Population Pyknosed Nuclei (%) [1]: 12% and 11%
Population Tubulin-Different-Phenotype (%) [1]: 1% and 4%
Total Cell Count [1]: 200 and 113
Population Apoptotic (%) [2]: 60% and 72%
Population Fragmented Nuclei (%) [2]: 32% and 19%
Population Healthy Nuclei (%) [2]: 50% and 67%
Population Hoechst High Intensity Objects (%) [2]: 3% and 6%
Population Membrane Permeable-Phenotype (%) [2]: 55% and 38%
Population Mitochondria Different-Phenotype (%) [2]: 35% and 47%
Population Mitotic Cells (%) [2]: 40% and 27%
Population Normal (%) [2]: 96% and 93%
Population Pyknosed Nuclei (%) [2]: 17% and 13%
Population Tubulin-Different-Phenotype (%) [2]: 55% and 43%
Total Cell Count [2]: 207 and 88
Population Apoptotic (%) [3]: 80% and 88%
Population Fragmented Nuclei (%) [3]: 13% and 14%
Population Healthy Nuclei (%) [3]: 73% and 71%
Population Hoechst High Intensity Objects (%) [3]: 2% and 1%
Population Membrane Permeable-Phenotype (%) [3]: 4% and 7%
Population Mitochondria Different-Phenotype (%) [3]: 1% and 5%
Population Mitotic Cells (%) [3]: 19% and 11%
Population Normal (%) [3]: 97% and 98%
Population Pyknosed Nuclei (%) [3]: 13% and 14%
Population Tubulin-Different-Phenotype (%) [3]: 2% and 4%
Total Cell Count [3]: 242 and 127
Population Apoptotic (%) [4]: 65% and 85%
Population Fragmented Nuclei (%) [4]: 34% and 29%
Population Healthy Nuclei (%) [4]: 42% and 54%
Population Hoechst High Intensity Objects (%) [4]: 3% and 5%
Population Membrane Permeable-Phenotype (%) [4]: 25% and 36%
Population Mitochondria Different-Phenotype (%) [4]: 23% and 38%
Population Mitotic Cells (%) [4]: 34% and 14%
Population Normal (%) [4]: 96% and 94%
Population Pyknosed Nuclei (%) [4]: 22% and 16%
Population Tubulin-Different-Phenotype (%) [4]: 25% and 42%
Total Cell Count [4]: 214 and 91
Population Apoptotic (%) [5]: 81% and 95%
Population Fragmented Nuclei (%) [5]: 15% and 16%
Population Healthy Nuclei (%) [5]: 73% and 67%
Population Hoechst High Intensity Objects (%) [5]: 3% and 5%
Population Membrane Permeable-Phenotype (%) [5]: 2% and 3%
Population Mitochondria Different-Phenotype (%) [5]: 2% and 0%
Population Normal (%) [5]: 96% and 94%
Population Pyknosed Nuclei (%) [5]: 11% and 15%
Population Tubulin-Different-Phenotype (%) [5]: 3% and 5%
Total Cell Count [5]: 326 and 168
Population Apoptotic (%) [6]: 82% and 81%
Population Fragmented Nuclei (%) [6]: 37% and 33%
Population Healthy Nuclei (%) [6]: 43% and 46%
Population Hoechst High Intensity Objects (%) [6]: 5% and 4%
Population Membrane Permeable-Phenotype (%) [6]: 28% and 22%
Population Mitochondria Different-Phenotype (%) [6]: 16% and 20%
Population Mitotic Cells (%) [6]: 17% and 18%
Population Normal (%) [6]: 94% and 95%
Population Pyknosed Nuclei (%) [6]: 19% and 20%
Population Tubulin-Different-Phenotype (%) [6]: 19% and 18%
Total Cell Count [6]: 252 and 111

C[C@H](N)COC(=O)[C@@H](CCCCN)NC(=O)Cc1c(-c2ccc3ccccc3c2)[nH]c2c1ccc1ccccc12
Population Apoptotic (%) [1]: 73% and 75%
Population Fragmented Nuclei (%) [1]: 26% and 14%
Population Healthy Nuclei (%) [1]: 66% and 78%
Population Hoechst High Intensity Objects (%) [1]: 3% and 0%
Population Membrane Permeable-Phenotype (%) [1]: 6% and 4%
Population Mitochondria Different-Phenotype (%) [1]: 3% and 2%
Population Mitotic Cells (%) [1]: 26% and 25%
Population Normal (%) [1]: 96% and 99%
Population Pyknosed Nuclei (%) [1]: 6%
Population Tubulin-Different-Phenotype (%) [1]: 3% and 4%
Total Cell Count [1]: 244 and 128
Population Apoptotic (%) [2]: 78% and 50%
Population Fragmented Nuclei (%) [2]: 23% and 24%
Population Healthy Nuclei (%) [2]: 69% and 73%
Population Hoechst High Intensity Objects (%) [2]: 2% and 0%
Population Mitochondria Different-Phenotype (%) [2]: 1% and 3%
Population Mitotic Cells (%) [2]: 21% and 50%
Population Normal (%) [2]: 97% and 100%
Population Pyknosed Nuclei (%) [2]: 7% and 1%
Population Tubulin-Different-Phenotype (%) [2]: 3% and 5%
Total Cell Count [2]: 279 and 106
Population Apoptotic (%) [3]: 83% and 90%
Population Fragmented Nuclei (%) [3]: 22% and 16%
Population Healthy Nuclei (%) [3]: 68% and 77%
Population Hoechst High Intensity Objects (%) [3]: 2% and 1%
Population Membrane Permeable-Phenotype (%) [3]: 3% and 6%
Population Mitochondria Different-Phenotype (%) [3]: 1%
Population Mitotic Cells (%) [3]: 16% and 10%
Population Normal (%) [3]: 97% and 98%
Population Pyknosed Nuclei (%) [3]: 8% and 5%
Population Tubulin-Different-Phenotype (%) [3]: 2% and 3%
Total Cell Count [3]: 292 and 170
Population Apoptotic (%) [4]: 81% and 100%
Population Fragmented Nuclei (%) [4]: 19% and 17%
Population Healthy Nuclei (%) [4]: 73% and 79%
Population Hoechst High Intensity Objects (%) [4]: 2%
Population Membrane Permeable-Phenotype (%) [4]: 5% and 11%
Population Mitochondria Different-Phenotype (%) [4]: 1% and 3%
Population Mitotic Cells (%) [4]: 18% and 0%
Population Normal (%) [4]: 97%
Population Pyknosed Nuclei (%) [4]: 6% and 2%
Population Tubulin-Different-Phenotype (%) [4]: 2% and 6%
Total Cell Count [4]: 337 and 142
Population Apoptotic (%) [5]: 79% and 73%
Population Fragmented Nuclei (%) [5]: 16% and 17%
Population Healthy Nuclei (%) [5]: 78% and 73%
Population Hoechst High Intensity Objects (%) [5]: 1% and 2%
Population Membrane Permeable-Phenotype (%) [5]: 2% and 3%
Population Mitochondria Different-Phenotype (%) [5]: 2% and 4%
Population Mitotic Cells (%) [5]: 20% and 26%
Population Normal (%) [5]: 98% and 97%
Population Pyknosed Nuclei (%) [5]: 5% and 8%
Population Tubulin-Different-Phenotype (%) [5]: 2% and 1%
Total Cell Count [5]: 440 and 231
Population Apoptotic (%) [6]: 90%
Population Fragmented Nuclei (%) [6]: 14% and 16%
Population Healthy Nuclei (%) [6]: 74% and 77%
Population Hoechst High Intensity Objects (%) [6]: 4%
Population Membrane Permeable-Phenotype (%) [6]: 6% and 16%
Population Mitochondria Different-Phenotype (%) [6]: 1% and 2%
Population Mitotic Cells (%) [6]: 9% and 10%
Population Normal (%) [6]: 95%
Population Pyknosed Nuclei (%) [6]: 10% and 5%
Population Tubulin-Different-Phenotype (%) [6]: 2% and 6%
Total Cell Count [6]: 505 and 184
